The text below walks through data of PMC7453301 (Journal of Pesticide Science, 2020).

A word on the IC50: it is the concentration needed to halve the response being measured. In general, solubility refers to the dissolved amount per volume that the medium holds. A high value points to a readily soluble substance.

≈ marks a conversion by molar mass, not a printed value.

Series [1] deals with Marssonina blotch. Briefly: Field trials, apple Marssonina blotch. Format: in vivo. The settings on record: PARADE 15FL; field trials Aomori Prefecture 2010 and 2013.
Series [2] has as its target SDH derived from Solanum lycopersicum (Tomato) (Solanum lycopersicum, UniProt D2KQI9+Q952Q7+Q952R1). Briefly: SDH inhibition, DCIP method. Format: biochemical. The settings on record: nontarget SDH.
For series [3], the target named is SDH derived from Brassica oleracea (Cabbage) (Brassica oleracea, UniProt A0A0D3B707+A0A0D3E0G9+A0A0D3EGP9). The series can be described thus: SDH inhibition, DCIP method. Format: biochemical. The settings on record: nontarget SDH.
For series [4], the target named is SDH derived from Botrytis cinerea (Botrytis cinerea, UniProt A0A384J5E4+D2IH01+D2IH03). Briefly: SDH inhibition, DCIP method. The class given is biochemical.
For series [5], the target named is SDH derived from Magnaporthe oryzae (Pyricularia oryzae, UniProt A0ABQ8NN34+G4N2P5+G4NB04). The class given is biochemical. The settings on record: read-out: SDH IC50.
Series [6] deals with Powdery mildew (Barley). The settings on record: cited from earlier work.
The test system of series [7] is SDH derived from Sclerotinia minor. Briefly: SDH inhibition, DCIP method. Format: biochemical. The settings on record: read-out: SDH IC50.
Series [8] has as its system Gray mold (Cucumber). The settings on record: cited from earlier work.
Series [9] is described as follows: Solubility in water. Format: physicochemical. Put shortly: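 Water solubility measured at 20°C, reported in mg/L.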
Series [10] relates to Sclerotinia sclerotiorum. The settings on record: cited from earlier work.
For series [11], the target named is SDH derived from Rhizoctonia solani (Rhizoctonia solani, UniProt A0A074S2N8+A0A0B7FBK7+A0A0B7FK09). Briefly: SDH inhibition, DCIP method. Format: biochemical. The settings on record: read-out: SDH IC50.
Series [12] deals with SDH derived from Mus musculus (Mouse) (Mus musculus, UniProt Q9CQA3+Q9CXV1+Q9CZB0). Briefly: SDH inhibition, DCIP method. The class given is biochemical.
Sequence of SDH derived from Mus musculus (Mouse) (Q9CQA3 31-282): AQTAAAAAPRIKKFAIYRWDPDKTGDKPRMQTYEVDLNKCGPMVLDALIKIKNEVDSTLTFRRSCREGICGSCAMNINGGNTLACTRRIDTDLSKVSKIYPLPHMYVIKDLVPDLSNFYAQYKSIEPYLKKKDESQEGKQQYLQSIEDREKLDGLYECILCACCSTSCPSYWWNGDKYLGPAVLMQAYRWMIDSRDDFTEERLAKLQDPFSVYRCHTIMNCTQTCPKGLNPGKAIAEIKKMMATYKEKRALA
Sequence of SDH derived from Mus musculus (Mouse) (Q9CZB0 30-169): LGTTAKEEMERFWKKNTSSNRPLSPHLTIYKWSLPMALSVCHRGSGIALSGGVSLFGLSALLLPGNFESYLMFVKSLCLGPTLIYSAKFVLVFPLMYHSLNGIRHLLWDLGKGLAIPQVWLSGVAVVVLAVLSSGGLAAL
Sequence of SDH derived from Mus musculus (Mouse) (Q9CXV1 57-159): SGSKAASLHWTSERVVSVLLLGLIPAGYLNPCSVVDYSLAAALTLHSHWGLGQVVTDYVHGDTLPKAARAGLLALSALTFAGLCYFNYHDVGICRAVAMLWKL
Sequence of SDH derived from Mus musculus (Mouse) (Q8K2B3 43-664 partner): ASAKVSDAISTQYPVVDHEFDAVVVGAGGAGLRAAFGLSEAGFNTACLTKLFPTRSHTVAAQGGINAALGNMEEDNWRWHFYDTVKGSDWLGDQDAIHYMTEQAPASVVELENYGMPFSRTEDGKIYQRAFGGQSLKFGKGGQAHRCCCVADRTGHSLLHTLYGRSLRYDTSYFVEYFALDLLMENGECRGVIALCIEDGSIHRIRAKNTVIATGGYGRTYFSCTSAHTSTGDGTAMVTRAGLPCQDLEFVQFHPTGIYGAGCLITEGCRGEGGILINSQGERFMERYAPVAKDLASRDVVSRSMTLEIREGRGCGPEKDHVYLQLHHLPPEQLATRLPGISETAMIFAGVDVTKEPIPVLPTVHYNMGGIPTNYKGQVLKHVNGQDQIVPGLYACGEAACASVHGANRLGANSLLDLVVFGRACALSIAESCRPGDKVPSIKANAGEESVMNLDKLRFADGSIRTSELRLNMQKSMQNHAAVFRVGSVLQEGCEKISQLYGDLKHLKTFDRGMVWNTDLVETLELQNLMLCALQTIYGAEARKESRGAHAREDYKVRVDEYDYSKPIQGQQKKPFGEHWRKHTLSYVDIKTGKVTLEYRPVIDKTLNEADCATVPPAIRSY
Series [13] has as its target SDH derived from Blumeria graminis (Blumeria graminis, UniProt N1J5Q8+N1JC31+N1JIS1). The series can be described thus: SDH inhibition, DCIP method. Format: biochemical.
The subject of series [14] is SDH derived from Alternaria brassicae. Briefly: SDH inhibition, DCIP method. The note with it: read-out: SDH IC50. The class given is biochemical.
In series [15] the target is SDH derived from Cucumis sativus (Cucumber) (Cucumis sativus, UniProt A0A0A0LBZ3+G3EIY8+G3EJ03). Briefly: SDH inhibition, DCIP method. The settings on record: nontarget SDH. Format: biochemical.
Series [16] has as its system SDH derived from Pythium aphanidermatum. Briefly: SDH inhibition, DCIP method. Format: biochemical.
The test system of series [17] is Brown rust (Wheat). The settings on record: cited from earlier work.
Series [18] deals with SDH derived from Venturia inaequalis (Venturia inaequalis, UniProt A0A0H4U4T0+A0A370JIY7+A0A8H3Z7E8). The series can be described thus: SDH inhibition, DCIP method. The settings on record: read-out: SDH IC50. Format: biochemical.
Sequence of SDH derived from Venturia inaequalis (A0A0H4U4T0 26-281): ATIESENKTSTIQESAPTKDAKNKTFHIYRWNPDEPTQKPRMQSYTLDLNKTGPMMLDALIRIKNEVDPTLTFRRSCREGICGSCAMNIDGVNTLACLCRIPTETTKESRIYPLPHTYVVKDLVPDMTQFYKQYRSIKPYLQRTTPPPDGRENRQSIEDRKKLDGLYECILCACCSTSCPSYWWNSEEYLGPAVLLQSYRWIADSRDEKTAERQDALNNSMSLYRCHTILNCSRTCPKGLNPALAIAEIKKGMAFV
Sequence of SDH derived from Venturia inaequalis (A0A370JIY7 44-187): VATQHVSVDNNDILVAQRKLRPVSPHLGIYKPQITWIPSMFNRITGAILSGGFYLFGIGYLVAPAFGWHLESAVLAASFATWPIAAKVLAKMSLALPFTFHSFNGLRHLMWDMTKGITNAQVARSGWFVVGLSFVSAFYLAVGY
Sequence of SDH derived from Venturia inaequalis (A0A8H3Z7E8 72-200): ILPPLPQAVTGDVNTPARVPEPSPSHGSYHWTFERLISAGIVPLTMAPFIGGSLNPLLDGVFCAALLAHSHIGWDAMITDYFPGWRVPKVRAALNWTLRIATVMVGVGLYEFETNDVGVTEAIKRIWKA
Sequence of SDH derived from Venturia inaequalis (A0A8H3ZBE1 860-1473 partner): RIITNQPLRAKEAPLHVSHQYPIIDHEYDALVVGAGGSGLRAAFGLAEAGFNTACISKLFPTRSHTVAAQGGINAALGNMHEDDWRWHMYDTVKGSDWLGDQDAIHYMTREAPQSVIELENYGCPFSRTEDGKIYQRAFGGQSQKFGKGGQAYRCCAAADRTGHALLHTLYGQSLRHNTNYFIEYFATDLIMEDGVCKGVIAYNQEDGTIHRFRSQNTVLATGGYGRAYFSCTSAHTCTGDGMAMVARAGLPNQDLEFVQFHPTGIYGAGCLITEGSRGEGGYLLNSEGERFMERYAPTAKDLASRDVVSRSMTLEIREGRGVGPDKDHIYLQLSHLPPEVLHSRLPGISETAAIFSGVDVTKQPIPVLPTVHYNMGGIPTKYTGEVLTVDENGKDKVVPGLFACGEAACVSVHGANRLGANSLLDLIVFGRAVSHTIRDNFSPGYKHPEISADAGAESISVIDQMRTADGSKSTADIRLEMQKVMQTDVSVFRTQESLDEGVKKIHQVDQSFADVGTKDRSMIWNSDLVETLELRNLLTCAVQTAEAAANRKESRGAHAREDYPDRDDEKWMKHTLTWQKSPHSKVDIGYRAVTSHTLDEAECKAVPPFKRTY
For series [19], the target named is SDH derived from Puccinia recondita (Puccinia triticina, UniProt A0A0C4ES27+A0A180H0E4+A0A915VLF5). The series can be described thus: SDH inhibition, DCIP method. The class given is biochemical. The note with it: read-out: SDH IC50.

Sequence of SDH derived from Solanum lycopersicum (Tomato) (D2KQI9 29-274): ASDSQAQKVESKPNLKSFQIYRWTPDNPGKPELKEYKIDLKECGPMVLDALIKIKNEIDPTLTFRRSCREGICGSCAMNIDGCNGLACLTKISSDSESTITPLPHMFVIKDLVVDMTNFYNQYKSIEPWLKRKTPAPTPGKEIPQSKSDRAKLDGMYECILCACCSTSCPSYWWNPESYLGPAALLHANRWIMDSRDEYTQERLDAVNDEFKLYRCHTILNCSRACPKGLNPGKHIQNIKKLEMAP
Sequence of SDH derived from Solanum lycopersicum (Tomato) (Q952R1 1-108): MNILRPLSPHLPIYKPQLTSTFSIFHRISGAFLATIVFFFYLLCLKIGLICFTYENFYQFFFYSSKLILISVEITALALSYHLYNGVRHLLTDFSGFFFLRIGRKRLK
Sequence of SDH derived from Solanum lycopersicum (Tomato) (Q952Q7 1-100): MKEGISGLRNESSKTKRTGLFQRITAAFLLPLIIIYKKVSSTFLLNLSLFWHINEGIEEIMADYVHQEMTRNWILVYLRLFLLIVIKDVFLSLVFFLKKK
Sequence of SDH derived from Solanum lycopersicum (Tomato) (A0A3Q7F7G5 28-629 partner): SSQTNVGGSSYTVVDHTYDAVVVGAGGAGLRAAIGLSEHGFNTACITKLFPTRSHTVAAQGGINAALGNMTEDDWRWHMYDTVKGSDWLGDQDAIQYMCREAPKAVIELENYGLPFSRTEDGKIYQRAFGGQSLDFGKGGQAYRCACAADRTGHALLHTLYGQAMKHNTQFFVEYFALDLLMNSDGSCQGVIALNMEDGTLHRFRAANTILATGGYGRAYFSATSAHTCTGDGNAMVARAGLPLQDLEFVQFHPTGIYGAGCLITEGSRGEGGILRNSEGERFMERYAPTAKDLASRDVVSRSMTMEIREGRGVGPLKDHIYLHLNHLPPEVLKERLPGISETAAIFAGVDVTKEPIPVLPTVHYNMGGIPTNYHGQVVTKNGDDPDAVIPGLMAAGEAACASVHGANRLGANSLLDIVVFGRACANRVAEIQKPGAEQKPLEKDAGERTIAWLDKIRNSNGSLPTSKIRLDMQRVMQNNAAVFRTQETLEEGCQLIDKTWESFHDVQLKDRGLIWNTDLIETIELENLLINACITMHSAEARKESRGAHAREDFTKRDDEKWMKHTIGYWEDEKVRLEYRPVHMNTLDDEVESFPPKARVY
Sequence of SDH derived from Blumeria graminis (N1J5Q8 1-245): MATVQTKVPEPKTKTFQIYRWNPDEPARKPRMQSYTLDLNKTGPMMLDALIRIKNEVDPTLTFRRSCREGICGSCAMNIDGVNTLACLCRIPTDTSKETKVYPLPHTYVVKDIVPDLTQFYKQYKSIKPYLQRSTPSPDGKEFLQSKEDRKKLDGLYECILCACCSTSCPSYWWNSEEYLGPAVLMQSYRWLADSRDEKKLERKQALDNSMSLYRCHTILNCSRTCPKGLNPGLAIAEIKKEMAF
Sequence of SDH derived from Blumeria graminis (N1JC31 44-188): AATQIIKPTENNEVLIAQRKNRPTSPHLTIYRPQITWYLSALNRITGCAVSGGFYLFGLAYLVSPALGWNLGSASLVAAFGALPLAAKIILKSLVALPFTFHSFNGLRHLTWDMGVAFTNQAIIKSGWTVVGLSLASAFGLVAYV
Sequence of SDH derived from Blumeria graminis (N1JIS1 58-186): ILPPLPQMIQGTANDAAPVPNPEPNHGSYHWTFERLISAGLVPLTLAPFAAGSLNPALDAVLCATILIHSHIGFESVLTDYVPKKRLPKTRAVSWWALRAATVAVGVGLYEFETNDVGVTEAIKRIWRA
Sequence of SDH derived from Blumeria graminis (N1JEV1 49-662 partner): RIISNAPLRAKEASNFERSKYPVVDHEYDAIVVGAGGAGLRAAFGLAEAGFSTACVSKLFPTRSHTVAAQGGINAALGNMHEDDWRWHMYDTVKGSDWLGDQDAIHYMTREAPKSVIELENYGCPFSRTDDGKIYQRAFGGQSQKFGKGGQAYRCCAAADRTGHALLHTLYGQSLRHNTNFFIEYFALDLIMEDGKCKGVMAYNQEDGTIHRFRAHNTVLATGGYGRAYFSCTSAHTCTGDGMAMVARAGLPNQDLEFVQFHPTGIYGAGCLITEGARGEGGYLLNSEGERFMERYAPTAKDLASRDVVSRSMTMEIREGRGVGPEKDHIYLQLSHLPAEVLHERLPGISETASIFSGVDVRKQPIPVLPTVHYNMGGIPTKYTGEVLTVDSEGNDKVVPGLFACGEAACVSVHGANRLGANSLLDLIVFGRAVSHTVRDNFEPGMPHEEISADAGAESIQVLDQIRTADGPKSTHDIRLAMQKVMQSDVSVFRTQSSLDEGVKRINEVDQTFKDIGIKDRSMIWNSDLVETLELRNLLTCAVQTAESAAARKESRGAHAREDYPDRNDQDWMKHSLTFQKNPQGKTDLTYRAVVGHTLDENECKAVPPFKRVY

As to `O=C(Nc1ccccc1-c1ccc(F)c(F)c1)c1nccnc1C(F)(F)F` [Compound 9, N-(3′,4′-difluorobiphenyl-2-yl)-3-(trifluoromethyl)pyrazine-2-carboxamide], the “residual activity against Marssonina blotch of apple” value in series [1] is “excellent residual activity”. In addition, the SDH inhibitory activity entry is “did not show any inhibitory activity” in [2]; “did not show any inhibitory activity” in series [3]; “did not show any inhibitory activity” in [12] (nontarget SDH, mice); “did not show any inhibitory activity” in [15]; “no inhibitory activity” in series [16] (oomycete Pythium aphanidermatum). Moreover, the IC50 in series [4] was 4.1 nM; in series [5] it was 2500 nM; in series [7], 0.7 nM; in [11], 5.9 nM; in [12], greater than 32000 nM; in series [13], 5.8 nM. Moreover, the IC50 in [14] was 2.1 nM; in series [16] (read-out: SDH IC50, Pythium aphanidermatum), greater than 8000 nM; in [18], 18.9 nM; in series [19], 14.4 nM. The “Fungicidal activity EC80, Powdery mildew (Barley)” value in series [6] is 0.5–2 mg a.i./L. In addition, the “Fungicidal activity EC80, Gray mold (Cucumber)” value in [8] is on record as 2–10 mg a.i./L. The solubility in [9] was 2.32 µg/mL (≈ 6.12 µM). Moreover, in series [10], the “inhibition activity against apothecium formation” value is “exhibits inhibition activity”. In addition, in series [17], the “Fungicidal activity EC80, Brown rust (Wheat)” value is on record as 0.5–2 mg a.i./L.
